We go through seven compounds from ChEMBL document CHEMBL1124792, “Synthesis and structure-activity relationships of 5-substituted 6,8-difluoroquinolones, including sparfloxacin, a new quinolone antibacterial agent with improved potency” (1990).

What all share (type): functional
The test system of one experiment is Enterococcus faecalis. The experiment is described as follows: In vitro antibacterial activity against Streptococcus faecalis 2473. A digest of the protocol:
(§1)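 Two-fold agar dilution MIC on Mueller-Hinton agar (pH 7.4), following the Japan Society of Chemotherapy MIC Committee method. Inoculum was about 10⁶ CFU, and growth was read after 20 h at 37 °C. MIC is reported in µg/mL.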

Experiment [1] concerns Staphylococcus epidermidis. The experiment is described as follows: In vitro antibacterial activity against Streptococcus epidermis 8. The essentials: as §1
A further experiment relates to Enterobacter cloacae. Kind of experiment: In vitro antibacterial activity against Enterobacter cloacae 963.
The next experiment has as its system Streptococcus pyogenes. Kind of experiment: In vitro antibacterial activity against Streptococcus pyogenes A65. The essentials:
as §1

For a further experiment, the system named is Klebsiella pneumoniae. The experiment is described as follows: In vitro antibacterial activity against Klebsiella pneumoniae 13. A digest of the protocol:
as §1

The species named for experiment [2] is Mus musculus. Kind of experiment: Oral efficacy against Pseudomonas aeruginosa 12 on Systemic Infections in Mice. The essentials: (§2)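 Groups of at least 10 male Std-ddY mice (20 ± 2 g) were infected ip, with S. pyogenes A65 at 3×10^7 cells or P. aeruginosa 12 at 4×10^3 cells. Compounds were suspended in 0.2% sodium carboxymethylcellulose and given orally at 0 and 6 h postinfection. The result is reported as ED50 in mg/kg.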

For experiment [3], the system named is Escherichia coli. Kind of experiment: In vitro antibacterial activity against Escherichia coli NIHJ JC-2. The essentials:
as §1

Experiment [4] concerns Pseudomonas aeruginosa. The experiment is described as follows: In vitro antibacterial activity against Pseudomonas aeruginosa 12. A digest of the protocol: as §1
For experiment [5], the system named is Escherichia coli. Kind of experiment: In vitro antibacterial activity against Escherichia coli P-5101. A digest of the protocol: as §1
Experiment [6] has as its system Serratia marcescens. The experiment is described as follows: In vitro antibacterial activity against Serratia marcescence S-9. The essentials:
as §1

The next experiment relates to Moraxella bovis. The experiment is described as follows: In vitro antibacterial activity against glucose nonfermenter Moraxella bovis P-7101. The essentials: as §1
Experiment [7] has as its system Staphylococcus aureus. Kind of experiment: In vitro antibacterial activity against Staphylococcus aureus 209P JC-1. The essentials:
as §1

The species entered for experiment [8] is Mus musculus. The experiment is described as follows: Oral efficacy against Streptococcus pyogenes A65 on Systemic Infections in Mice. A digest of the protocol:
as §2

In experiment [9] the test system is Pseudomonas aeruginosa. Kind of experiment: In vitro antibacterial activity against Pseudomonas aeruginosa IFO 3445. A digest of the protocol:
as §1

The subject of experiment [10] is Staphylococcus aureus. Kind of experiment: In vitro antibacterial activity against Staphylococcus aureus 50774. A digest of the protocol:
as §1

Experiment [11] deals with Serratia marcescens. The experiment is described as follows: In vitro antibacterial activity against Serratia marcescens S-9. The essentials:
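MIC (µg/mL) by 2-fold agar dilution on Mueller-Hinton agar (pH 7.4), following the Japan Society of Chemotherapy MIC Committee method. Inoculum of about 10⁶ CFU. Growth was read after 20 h at 37 °C.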

For experiment [12], the system named is Serratia marcescens. Kind of experiment: In vitro antibacterial activity against Serratia marcescene S-9. The essentials:
as §1

Converted amounts (≈) assume the structure as drawn.

By MIC is commonly meant the least concentration at which growth counts as inhibited. What is called ED50 is the midpoint of the dose-response relation. High values mean weaker potency, low ones greater potency. With `C[C@@H]1CN(c2c(F)c(N)c3c(=O)c(C(=O)O)cn(C4CC4)c3c2F)C[C@H](C)N1C`, the MIC with Enterococcus faecalis was determined as 0.39 µg/mL (≈ 0.96 µM); in experiment [1] it was 0.05 µg/mL (≈ 0.123 µM); against Enterobacter cloacae it was 0.05 µg/mL (≈ 0.123 µM); against Streptococcus pyogenes, 0.39 µg/mL (≈ 0.96 µM); with Klebsiella pneumoniae, 0.1 µg/mL (≈ 0.246 µM); against Escherichia coli [3], 0.025 µg/mL (≈ 0.0615 µM). Besides, the minimum inhibitory concentration (MIC) with Pseudomonas aeruginosa [4] was determined as 0.39 µg/mL (≈ 0.96 µM); in the experiment on Escherichia coli [5], 0.0125 µg/mL (≈ 0.0308 µM); with Serratia marcescens [6] it was 0.2 µg/mL (≈ 0.492 µM); against Moraxella bovis it was 0.78 µg/mL (≈ 1.92 µM); against Staphylococcus aureus [7], 0.05 µg/mL (≈ 0.123 µM); in the experiment with Pseudomonas aeruginosa [9], 0.78 µg/mL (≈ 1.92 µM). The compound also came in with an MIC against Staphylococcus aureus [10] of 0.025 µg/mL (≈ 0.0615 µM). Moreover, the median effective dose (ED50) in the experiment listed under Mus musculus [2] is 2.21 mg/kg; in the experiment listed under Mus musculus [8] it was 5.64 mg/kg.
For `CC1CN(c2c(F)c(Cl)c3c(=O)c(C(=O)O)cn(C4CC4)c3c2F)CCN1` (centres undefined), the minimum inhibitory concentration (MIC) in the experiment on Enterococcus faecalis amounted to 0.78 µg/mL (≈ 1.96 µM); in experiment [1] it was 0.1 µg/mL (≈ 0.251 µM); with Enterobacter cloacae, 0.05 µg/mL (≈ 0.126 µM); in the experiment with Streptococcus pyogenes, 0.78 µg/mL (≈ 1.96 µM); with Klebsiella pneumoniae, 0.05 µg/mL (≈ 0.126 µM); against Escherichia coli [3], 0.0125 µg/mL (≈ 0.0314 µM). For the same compound, the MIC against Pseudomonas aeruginosa [4] is 0.39 µg/mL (≈ 0.98 µM); against Escherichia coli [5], 0.0125 µg/mL (≈ 0.0314 µM); in the experiment on Serratia marcescens [6], 0.2 µg/mL (≈ 0.503 µM); against Moraxella bovis it was 1.56 µg/mL (≈ 3.92 µM); against Staphylococcus aureus [7], 0.1 µg/mL (≈ 0.251 µM); against Pseudomonas aeruginosa [9], 0.78 µg/mL (≈ 1.96 µM). Moreover, the MIC in the experiment with Staphylococcus aureus [10] stood at 0.1 µg/mL (≈ 0.251 µM). This compound also showed an ED50 in the experiment listed under Mus musculus [2] of 1.65 mg/kg.
As for `CN1CCN(c2c(F)c(N)c3c(=O)c(C(=O)O)cn(C4CC4)c3c2F)CC1`, the MIC against Enterococcus faecalis stood at 0.78 µg/mL (≈ 2.06 µM); in [1] it was 0.05 µg/mL (≈ 0.132 µM); against Enterobacter cloacae it was 0.025 µg/mL (≈ 0.0661 µM); against Streptococcus pyogenes it was 0.39 µg/mL (≈ 1.03 µM); against Klebsiella pneumoniae it was 0.05 µg/mL (≈ 0.132 µM); against Escherichia coli [3], 0.0125 µg/mL (≈ 0.033 µM). In addition, the minimal inhibitory concentration (MIC) worked out at 0.1 µg/mL (≈ 0.264 µM) against Serratia marcescens [11]; 0.2 µg/mL (≈ 0.529 µM) against Pseudomonas aeruginosa [4]; 0.0125 µg/mL (≈ 0.033 µM) with Escherichia coli [5]; 0.39 µg/mL (≈ 1.03 µM) with Moraxella bovis; 0.1 µg/mL (≈ 0.264 µM) in the experiment on Staphylococcus aureus [7]; 1.56 µg/mL (≈ 4.12 µM) in the experiment on Pseudomonas aeruginosa [9]. Moreover, inhibition of growth in the experiment on Staphylococcus aureus [10] (MIC) required 0.05 µg/mL (≈ 0.132 µM). For the same compound, the ED50 is 2.18 mg/kg in the experiment filed under Mus musculus [2] and 22.9 mg/kg in the experiment listed under Mus musculus [8].
On to `CC1CN(c2c(F)c(F)c3c(=O)c(C(=O)O)cn(C4CC4)c3c2F)CCN1` (centres undefined), for which the MIC with Enterococcus faecalis was found to be 3.13 µg/mL (≈ 8.21 µM); in experiment [1], 0.2 µg/mL (≈ 0.524 µM); in the experiment with Enterobacter cloacae, 0.025 µg/mL (≈ 0.0656 µM); in the experiment with Streptococcus pyogenes it was 1.56 µg/mL (≈ 4.09 µM); in the experiment on Klebsiella pneumoniae, 0.05 µg/mL (≈ 0.131 µM); in the experiment with Escherichia coli [3], 0.0125 µg/mL (≈ 0.0328 µM). Also, the MIC in the experiment with Pseudomonas aeruginosa [4] was found to be 0.78 µg/mL (≈ 2.05 µM); against Escherichia coli [5], 0.0063 µg/mL (≈ 0.0165 µM); with Serratia marcescens [12], 0.2 µg/mL (≈ 0.524 µM); against Moraxella bovis it was 1.56 µg/mL (≈ 4.09 µM); against Staphylococcus aureus [7], 0.2 µg/mL (≈ 0.524 µM); in the experiment on Pseudomonas aeruginosa [9] it was 0.78 µg/mL (≈ 2.05 µM). Further, the MIC in the experiment on Staphylococcus aureus [10] turned out to be 0.2 µg/mL (≈ 0.524 µM). For the same compound, the ED50 worked out at 2.46 mg/kg in the experiment listed under Mus musculus [2] and 17.3 mg/kg in the experiment listed under Mus musculus [8].
`CN1CCN(c2c(F)cc3c(=O)c(C(=O)O)cn(C4CC4)c3c2F)CC1`: the MIC in the experiment on Enterococcus faecalis was determined as 0.78 µg/mL (≈ 2.15 µM); in experiment [1], 0.1 µg/mL (≈ 0.275 µM); in the experiment with Enterobacter cloacae, 0.05 µg/mL (≈ 0.138 µM); in the experiment with Streptococcus pyogenes, 0.39 µg/mL (≈ 1.07 µM); in the experiment with Klebsiella pneumoniae it was 0.05 µg/mL (≈ 0.138 µM); against Escherichia coli [3] it was 0.025 µg/mL (≈ 0.0688 µM). Further, the MIC worked out at 0.1 µg/mL (≈ 0.275 µM) in the experiment on Serratia marcescens [11]; 0.39 µg/mL (≈ 1.07 µM) in the experiment on Pseudomonas aeruginosa [4]; 0.0125 µg/mL (≈ 0.0344 µM) with Escherichia coli [5]; 0.78 µg/mL (≈ 2.15 µM) with Moraxella bovis; 0.2 µg/mL (≈ 0.55 µM) with Staphylococcus aureus [7]; 0.78 µg/mL (≈ 2.15 µM) against Pseudomonas aeruginosa [9]. Besides, the MIC in the experiment on Staphylococcus aureus [10] is 0.1 µg/mL (≈ 0.275 µM). The ED50 worked out at 2.18 mg/kg in the experiment listed under Mus musculus [2] and 8.84 mg/kg in the experiment filed under Mus musculus [8].
As for `C[C@@H]1CN(c2c(F)c(N)c3c(=O)c(C(=O)O)cn(C4CC4)c3c2F)C[C@@H](C)N1` (relative stereo), the MIC in the experiment on Enterococcus faecalis is 0.39 µg/mL (≈ 0.994 µM); in experiment [1], 0.0125 µg/mL (≈ 0.0319 µM); with Enterobacter cloacae it was 0.1 µg/mL (≈ 0.255 µM); against Streptococcus pyogenes it was 0.39 µg/mL (≈ 0.994 µM); with Klebsiella pneumoniae, 0.1 µg/mL (≈ 0.255 µM); in the experiment on Escherichia coli [3], 0.0125 µg/mL (≈ 0.0319 µM). The MIC came out at 0.78 µg/mL (≈ 1.99 µM) in the experiment on Pseudomonas aeruginosa [4]; 0.0125 µg/mL (≈ 0.0319 µM) in the experiment on Escherichia coli [5]; 0.39 µg/mL (≈ 0.994 µM) against Serratia marcescens [6]; 0.78 µg/mL (≈ 1.99 µM) in the experiment on Moraxella bovis; 0.025 µg/mL (≈ 0.0637 µM) with Staphylococcus aureus [7]; 0.78 µg/mL (≈ 1.99 µM) in the experiment on Pseudomonas aeruginosa [9]. Also, the MIC in the experiment with Staphylococcus aureus [10] was 0.025 µg/mL (≈ 0.0637 µM). The median effective dose (ED50) came to 6.33 mg/kg in the experiment listed under Mus musculus [2] and 7.38 mg/kg in the experiment filed under Mus musculus [8].
For the compound `C[C@@H]1CN(c2c(F)c(N)c3c(=O)c(C(=O)O)cn(C4CC4)c3c2F)C[C@H](C)N1` [SPARFLOXACIN], the MIC in the experiment on Enterococcus faecalis is 0.78 µg/mL (≈ 1.99 µM); in experiment [1] it was 0.05 µg/mL (≈ 0.127 µM); against Enterobacter cloacae, 0.05 µg/mL (≈ 0.127 µM); against Streptococcus pyogenes it was 0.39 µg/mL (≈ 0.994 µM); against Klebsiella pneumoniae, 0.05 µg/mL (≈ 0.127 µM); against Escherichia coli [3], 0.0125 µg/mL (≈ 0.0319 µM). The MIC in the experiment on Pseudomonas aeruginosa [4] was 0.39 µg/mL (≈ 0.994 µM); against Escherichia coli [5] it was 0.0125 µg/mL (≈ 0.0319 µM); with Serratia marcescens [6], 0.2 µg/mL (≈ 0.51 µM); with Moraxella bovis, 0.39 µg/mL (≈ 0.994 µM); with Staphylococcus aureus [7] it was 0.05 µg/mL (≈ 0.127 µM); in the experiment on Pseudomonas aeruginosa [9] it was 0.39 µg/mL (≈ 0.994 µM). Besides, in the experiment with Staphylococcus aureus [10], the MIC amounted to 0.05 µg/mL (≈ 0.127 µM). Besides, the ED50 was found to be 1.57 mg/kg in the experiment listed under Mus musculus [2] and 3.36 mg/kg in the experiment listed under Mus musculus [8].
